# Source: ChEMBL document CHEMBL4316599, “Synthesis, in vitro and in vivo biological evaluation of substituted 3-(5-imidazo[2,1-b]thiazolylmethylene)-2-indolinones as new potent anticancer agents” (Eur J Med Chem, 2019)
# pIC50: −log10 of the molar value. Activity calls are given as the source filed them. No cut-off for these calls is given here.
# What was measured:
# [1] = system: B16-BL6; test: Antitumor activity mouse B16-BL6 cells implanted in C57BL/6 mouse assessed tumor growth inhibition at 30 mg/kg, ip dosed every other day for 18 days relative to control; type: functional; conditions: 432 h, read-out: TGI
# Summary of the method: (§1)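 Syngeneic allograft: C57BL/6 mice, six weeks old, given 2.5×10^5 BL6-B16 or E0771 cells subcutaneously in the dorsolateral flank in PBS. Dosing began at about 100 mm³. Test compound or reference was given intraperitoneally every other day in 50 μL DMSO, with DMSO vehicle controls. Tumor volume was compared with the vehicle group, 5 animals per group, mean ± SEM, by 2-way ANOVA with Bonferroni correction.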
# [2] = system: K562; test: Cytotoxicity against human K562 cells after 16 hrs by SRB assay; conditions: K562, 16 h
# [3] = system: K562; test: Cell cycle arrest in human K562 cells assessed as mitotic index at 5 times IC50 by Giemsa staining-based assay (reference value: 3%); type: functional
# [4] = system: K562; test: Cell cycle arrest in human K562 cells assessed as mitotic index at IC50 by Giemsa staining-based assay (reference value: 3%); type: functional
# [5] = system: E0771; test: Antitumor activity mouse E0771 cells implanted in C57BL/6 mouse assessed tumor growth inhibition at 30 mg/kg, ip dosed every other day for 20 days relative to control; type: functional; conditions: 480 h, read-out: TGI; summary of the method: as §1
# [6] = system: K562; test: Cytotoxicity against human K562 cells after 48 hrs by SRB assay; type: functional, cell-based
# [7] = system: K562; test: Cell cycle arrest in human K562 cells assessed as mitotic index at 10 times IC50 by Giemsa staining-based assay (reference value: 3%); type: functional
# [8] = system: NSCLC; test: Cytotoxicity against human NSCLC cells after 48 hrs by SRB assay; type: functional
# Summary of the method: (§2)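 NCI-60 screen: single-dose pass at 10^-5 M, then a five-concentration assay from 10^-9 to 10^-4 M (highest 100 μM). Exposure was 48 h under standard NCI protocols. GI50, TGI and LC50 were derived per cell line and averaged by subpanel. Repeated tests are the mean of two experiments.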
# [9] = system: HT-29; test: Cell cycle arrest in human HT-29 cells assessed as reduction in accumulation of cells at S phase up to 1000 nM after 24 hrs by propidium iodide staining-based flow cytometric analysis; type: functional
# Summary of the method: (§3)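 Cells exposed to a range of concentrations for 24 h (HeLa at 5×10^5 cells), then fixed in ice-cold 70% ethanol. Lysis buffer with RNase A and 0.1% Triton X-100 was applied before PI staining. DNA content was read by flow cytometry and G1/S/G2/M fractions taken from DNA histograms. Mean ± SEM of two independent experiments.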
# [10] = biological target: T1, Tubulin (Bos taurus) (UniProt Q6B856+Q862L2+Q862F3); test: Inhibition of [3H]colchicine binding to bovine brain tubulin at 50 uM after 20 mins relative to control
# Summary of the method: (§4)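 Reaction mixtures held 1 μM tubulin, 5 μM [³H]colchicine and test compound at 5 or 50 μM. Read-out was percent inhibition of colchicine binding.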
# [11] = system: CNS carcinoma cell; test: Cytotoxicity against human CNS cancer cells after 48 hrs by SRB assay; type: functional; summary of the method: as §2
# [12] = system: HeLa; test: Induction of apoptosis in human HeLa cells assessed as decrease in Mcl-1 levels at 50 to 250 nM after 24 hrs by Western blot analysis; type: functional, cell-based
# Summary of the method: (§5)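 HeLa cells treated 24 h, washed in ice-cold PBS and lysed on ice 30 min. Lysates were spun at 15000 x g, 4 °C. 10 µg protein run on SDS-PAGE and blotted to PVDF. Blots were blocked in 5% BSA overnight at 4 °C and probed 2 h at room temperature. Detection by HRP-secondary and ECL, with bands normalized to β-actin as fold of untreated. Three independent experiments, one-way ANOVA/Dunnett.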
# [13] = system: Prostatic carcinoma cell; test: Cytotoxicity against human prostate cancer cells after 48 hrs by SRB assay; type: functional; summary of the method: as §2
# [14] = system: HeLa; test: Induction of apoptosis in human HeLa cells assessed as decrease in Bcl-2 levels at 50 to 250 nM after 24 hrs by Western blot analysis; type: functional, cell-based; summary of the method: as §5
# [15] = system: HeLa; test: Induction of ROS generation in human HeLa cells at 250 nM after 12 to 24 hrs by H2-DCFDA staining-based assay; type: functional, cell-based
# Summary of the method: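 HeLa cells treated 6, 12, 24 or 48 h, then loaded with H2-DCFDA and analysed by flow cytometry for ROS. Mean ± SEM of three independent experiments, compared against control.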
# [16] = system: Leukemia cell; test: Cytotoxicity against human leukemia cells after 48 hrs by SRB assay; type: functional; summary of the method: as §2
# [17] = system: Ovarian carcinoma cell; test: Cytotoxicity against human ovarian cancer cells after 48 hrs by SRB assay; type: functional; summary of the method: as §2
# [18] = system: HeLa; test: Cell cycle arrest in human HeLa cells assessed as reduction in accumulation of cells at G1 phase up to 1000 nM after 24 hrs by propidium iodide staining-based flow cytometric analysis; type: functional; summary of the method: as §3
# [19] = system: A549; test: Cell cycle arrest in human A549 cells assessed as reduction in accumulation of cells at G1 phase up to 600 nM after 24 hrs by propidium iodide staining-based flow cytometric analysis; type: functional; summary of the method: as §3
# [20] = system: HT-29; test: Cell cycle arrest in human HT-29 cells assessed as reduction in accumulation of cells at G1 phase up to 1000 nM after 24 hrs by propidium iodide staining-based flow cytometric analysis; type: functional; summary of the method: as §3
# [21] = Cytotoxicity against human COLON cells after 48 hrs by SRB assay; type: functional; summary of the method: as §2
# [22] = system: HeLa; test: Cell cycle arrest in human HeLa cells assessed as decrease in p-cdc25c expression at 50 to 250 nM after 24 hrs by Western blot analysis; type: functional, cell-based; summary of the method: as §5
# [23] = system: Melanoma cell line; test: Cytotoxicity against human melanoma cells after 48 hrs by SRB assay; type: functional; summary of the method: as §2
# [24] = system: A549; test: Induction of apoptosis in human A549 cells at 100 nM after 24 to 48 hrs by Annexin V-FITC/propidium iodide staining-based flow cytometric analysis; type: functional, cell-based
# Summary of the method: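 A549 cells treated 24 or 48 h at 12.5–100 nM, then double-stained with annexin-V-FITC and PI. Phosphatidylserine exposure was read by flow cytometry. Mean ± SEM of three independent experiments.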
# [25] = system: A549; test: Cell cycle arrest in human A549 cells assessed as reduction in accumulation of cells at S phase up to 600 nM after 24 hrs by propidium iodide staining-based flow cytometric analysis; type: functional; summary of the method: as §3
# [26] = biological target: T1, Tubulin (Bos taurus); test: Inhibition of [3H]colchicine binding to bovine brain tubulin at 5 uM after 20 mins relative to control; summary of the method: as §4
# [27] = system: Breast carcinoma cell; test: Cytotoxicity against human breast cancer cells after 48 hrs by SRB assay; type: functional; summary of the method: as §2
# [28] = system: HT-29; test: Cell cycle arrest in human HT-29 cells assessed as accumulation of cells at G2/M phase after 24 hrs by propidium iodide staining-based flow cytometric analysis; type: functional; summary of the method: as §3
# [29] = system: HeLa; test: Induction of apoptosis in human HeLa cells assessed as increase in caspase-9 activity at 50 to 250 nM after 24 hrs by Western blot analysis; type: functional, cell-based; summary of the method: as §5
# [30] = system: Renal cancer cell line; test: Cytotoxicity against human renal cancer cells after 48 hrs by SRB assay; type: functional; summary of the method: as §2
# [31] = biological target: Tubulin (Bos taurus, UniProt Q6B856+Q862L2+Q862F3); test: Inhibition of bovine brain tubulin polymerization after 20 mins by spectrophotometric analysis
# Summary of the method: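 Bovine brain tubulin (10 μM) in glutamate buffer preincubated with varying compound levels at 30 °C, then chilled to 0 °C. GTP added to 0.4 mM final, then warmed to 30 °C. Assembly followed by turbidity at 350 nm. IC50 is the concentration halving the extent of assembly after 20 min.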
# [32] = Cytotoxicity against human PBL after 72 hrs by MTT assay; type: cell-based; conditions: peripheral blood lymphocytes (PBL)
# Summary of the method: (§6)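 Lymphocytes from healthy donors were isolated on a Lymphoprep gradient and held overnight in RPMI-1640 with 10% FBS. Non-adherent cells were set at 5×10^5 cells/mL, either resting or stimulated with 2.5 μg/mL PHA. Cells were exposed to a range of compound concentrations for 72 h and viability read by MTT. GI50 is the mean ± SEM of three separate experiments.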
# [33] = Cytotoxicity against human PHA-stimulated PBL after 72 hrs by MTT assay; type: cell-based; conditions: PHA-stimulated peripheral blood lymphocytes (PBL); summary of the method: as §6
# [34] = system: HeLa; test: Induction of mitochondrial membrane depolarization in human HeLa cells at 250 to 500 nM after 6 to 48 hrs by JC-1 staining-based assay; type: functional, cell-based; conditions: TDE = time-dependent effect
# Summary of the method: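 HeLa cells treated at 250-500 nM for 6, 12, 24 or 48 h, then stained with JC-1. Percentage of cells with low mitochondrial membrane potential measured by flow cytometry. Mean ± SEM of three independent experiments.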
# [35] = system: HeLa; test: Induction of apoptosis in human HeLa cells assessed as increase in caspase-3 activity at 50 to 250 nM after 24 hrs by Western blot analysis; type: functional, cell-based; summary of the method: as §5
# [36] = system: A549; test: Cell cycle arrest in human A549 cells assessed as accumulation of cells at G2/M phase after 24 hrs by propidium iodide staining-based flow cytometric analysis; type: functional; summary of the method: as §3
# [37] = system: HeLa; test: Cell cycle arrest in human HeLa cells assessed as accumulation of cells at G2/M phase after 24 hrs by propidium iodide staining-based flow cytometric analysis; type: functional; summary of the method: as §3
# [38] = system: HeLa; test: Cell cycle arrest in human HeLa cells assessed as reduction in accumulation of cells at S phase up to 1000 nM after 24 hrs by propidium iodide staining-based flow cytometric analysis; type: functional; summary of the method: as §3
# [39] = read-out: LC50 (the source's name)
smiles,measurement,setting,value
COc1ccc(/C=C\c2cc(OC)c(OC)c(OC)c2)cc1O [COMBRETASTATIN A4],inhibition in vivo at 30 mg/kg,[1],16 to 18%
same,pIC50,[2],8.40
same,Activity,[3],32%
same,Activity,[4],15%
same,inhibition in vivo at 30 mg/kg,[5],30.9%
same,Activity,[6],Dose-dependent effect
same,Activity,[7],61%
O=C1Nc2c(ccc3ccccc23)/C1=C\c1c(-c2cccnc2)nc2sccn12,GI50,[8],1.78 µM
same,LC50,[8],61.7 µM
same,TGI,[8],16.2 µM
same,Activity,[9],Active
same,inhibition,[10],56%
same,GI50,[11],1.16 µM
same,TGI,[11],13.9 µM
same,CC50,[11]; [39],47.5 µM
same,Activity,[12],Active
same,GI50,[13],0.1 µM
same,TGI,[13],11.1 µM
same,CC50,[13]; [39],33.4 µM
same,Activity,[14],Active
same,Activity,[15],Active
same,GI50,[16],0.11 µM
same,TGI,[16],46.4 µM
same,pIC50,[2],6.70
same,GI50,[17],1.21 µM
same,LC50 (50% lethal concentration),[17],41.2 µM
same,TGI,[17],12.3 µM
same,Activity,[18],Active
same,Activity,[19],Active
same,Activity,[20],Active
same,GI50,[21],0.15 µM
same,TGI,[21],9.42 µM
same,CC50,[21]; [39],49 µM
same,Activity,[22],Active
same,GI50,[23],1.65 µM
same,TGI,[23],17.6 µM
same,CC50,[23]; [39],66.5 µM
same,Activity,[24],Active
same,Activity,[25],Active
same,Activity,[3],64%
same,inhibition,[26],31%
same,GI50,[27],0.26 µM
same,LC50 (concentration killing 50% of cells),[27],70.8 µM
same,TGI,[27],20.1 µM
same,Activity,[28],Dose-dependent effect
same,Activity,[29],Active
same,GI50,[30],1.24 µM
same,LC50 (50% lethal concentration),[30],49.2 µM
same,TGI,[30],15.9 µM
same,IC50,[31],2.2 µM
same,GI50 at 72 h,[32],3.1 µM
same,Activity,[4],22%
same,GI50 at 72 h,[33],2.5 µM
same,Activity,[6],Dose-dependent effect
same,Activity,[34],Tde
same,Activity,[35],Active
same,Activity,[36],Dose-dependent effect
same,Activity,[7],78%
same,Activity,[37],Dose-dependent effect
same,Activity,[38],Active
